The source of these data is ChEMBL document CHEMBL1131066, “2-Substituted aminopyrido[2,3-d]pyrimidin-7(8H)-ones. structure-activity relationships against selected tyrosine kinases and in vitro and in vivo anticancer activity” (J Med Chem, 1998).

In general, IC50 refers to the concentration needed to halve the response being measured. A low value points to greater potency.

Values joined by “and” are separate entries in the source; they are usually repeats but may differ in a detail not shown here. Identical values can stand only once.

The subject of experiment [1] is NIH3T3. The experiment is described as follows: Growth of NIH3T3 cell colonies in soft agar with continuous treatment. The class given is functional, cell-based. To be noted: Mus musculus. The gist of the method:
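Soft agar cloning used PDGF-B-transfected NIH3T3 (NIH3T3/PDGF) cells. Cells were exposed 3 days to a concentration series, then plated in soft agar with the matching compound concentration kept present. Colonies were stained and counted after two weeks. IC50; mean of two experiments, each in duplicate.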

Experiment [2] concerns COLO 205. Nature of the experiment: Weight change of COLO 205 tumor cells in mice at 40 mg/kg peroral dose, days 9-23 administration. The format is functional, organism-based. Also on record: dose 40 mg/kg. The gist of the method:
(§1)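 Tumor-bearing nude mice (NCr nu/nu, 18–22 g, 6–8 per group) were implanted in the right axilla with tumor fragments on day 0 and dosed by average cage weight. Vehicle was 50 mM sodium lactate pH 4.0, or 0.5% methyl cellulose suspension; cisplatin was given in saline. Host body weight change is given as the maximum treatment-related weight loss.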

The target of experiment [3] is T1, Fibroblast growth factor receptor 1 (Homo sapiens, UniProt P11362). The experiment is described as follows: Inhibition of fibroblast growth factor receptor (FGFr) tyrosine kinase. The gist of the method:
(§2)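 Recombinant kinases (PDGFr-β, FGFr-1, c-Src), enzyme inhibition IC50. Mean of at least two separate determinations, each done in triplicate; replicate values typically varied under 30%.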

In experiment [4] the test system is COLO 205. The experiment is described as follows: Net reduction in tumor burden between first and last treatments of COLO 205 cell tumors in mice at 40 mg/kg peroral dose, days 9-23 administration. The class given is functional. To be noted: route oral. The gist of the method:
(§3)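 NCr nu/nu nude mice (18–22 g, 6–8 per group, randomized) had tumor fragments, kept by serial passage in nude mice, implanted in the right axilla on day 0. Mice were dosed by average cage weight on the listed days, over a range from toxic to ineffective doses. Vehicle was 50 mM sodium lactate pH 4.0 or 0.5% methyl cellulose suspension. Net log cell kill was taken between first and last treatments.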

In experiment [5] the test system is C6. The experiment is described as follows: C6 cell growth in soft agar with discontinued treatment. The class given is functional, cell-based, Rattus norvegicus. To be noted: c6. The gist of the method: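 C6 rat glioma cells given 3-day exposure to a concentration series, then washed free of inhibitor and plated in drug-free soft agar; colonies stained and counted after two weeks. IC50; mean of two experiments, each in duplicate.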

In experiment [6] the test system is MCF7. The experiment is described as follows: Net reduction in tumor burden between first and last treatments of MCF-7 cell tumors in mice at 50 mg/kg peroral dose, days 1-15 administration. The format is functional. To be noted: route oral. The gist of the method: as §3
In experiment [7] the target is T1, Fibroblast growth factor receptor 1. Nature of the experiment: Inhibitory concentration evaluated against fibroblast growth factor receptor 1.
Experiment [8] relates to MCF7. The experiment is described as follows: Difference in days for treated (T) and control (C) MCF-7 cell tumors to reach 750 mg in mice at 50 mg/kg peroral dose, days 1-15 administration. The class given is functional. To be noted: route oral. The gist of the method: (§4)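 Nude mice (NCr nu/nu), 18–22 g, 6–8 per group, randomized and implanted with serially passaged tumor fragments in the right axilla on day 0. Dosed by average cage weight. Vehicle was 50 mM sodium lactate buffer, pH 4.0, or a 0.5% methyl cellulose suspension for one compound. Cisplatin was given in saline. T − C is the difference in days for treated and control tumors to reach 750 mg.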

Experiment [9] has as its system C6. Nature of the experiment: Difference in days for treated (T) and control (C) C6 glioma cell tumors to reach 750 mg in mice at 50 mg/kg peroral dose, days 1-15 administration. The format is functional. To be noted: route oral. The gist of the method:
as §4

In experiment [10] the target is Proto-oncogene tyrosine-protein kinase Src (Homo sapiens, UniProt P12931). The experiment is described as follows: Inhibition of c-Src tyrosine kinase. The class given is functional. The gist of the method:
as §2

For experiment [11], the system named is C6. The experiment is described as follows: C6 cell growth in soft agar with continuous treatment. The format is functional, cell-based, Rattus norvegicus. To be noted: c6. The gist of the method:
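C6 rat glioma cells (F10 Ham's with 15% horse serum, 2.5% fetal calf serum) exposed 3 days to a concentration series, then plated in soft agar with compound still present at the same concentration; colonies stained and counted after two weeks. IC50; mean of two experiments, each in duplicate.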

Experiment [12] relates to NIH3T3. Nature of the experiment: Growth of NIH3T3 cells in soft agar with continuous treatment. The format is functional, cell-based. To be noted: Mus musculus. The gist of the method: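 NIH3T3 cells transfected with PDGF-B exposed to a range of concentrations for 3 days, then cloned in soft agar with the same concentration kept present. Colonies stained and counted after two weeks. IC50; mean of two experiments, each in duplicate.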

Experiment [13] deals with Mus musculus. The experiment is described as follows: Weight change of PDGF-transfected fibroblast cells in mice at 50 mg/kg peroral dose, days 1-15 administration. The format is functional. To be noted: route oral. The gist of the method:
(§5)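 Nude mice (NCr nu/nu, 18–22 g, 6–8 per group) were randomized and implanted with serially passaged tumor fragments in the right axilla on day 0. Oral dosing was based on average cage weight, on the days stated, over a dose range from toxic to ineffective. Vehicle was 50 mM sodium lactate buffer, pH 4.0, or 0.5% methyl cellulose suspension. Host weight change is reported as maximum treatment-related loss.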

Experiment [14] deals with SK-OV-3. The experiment is described as follows: Weight change of SK-OV-3 cell tumors in mice at 40 mg/kg peroral dose, days 15-29 administration. The format is functional. To be noted: route oral. The gist of the method:
as §5

Experiment [15] deals with COLO 205. The experiment is described as follows: Difference in days for treated (T) and control (C) COLO 205 cell tumors to reach 750 mg in mice at 40 mg/kg peroral dose, days 9-23 administration. The format is functional. To be noted: route oral. The gist of the method: as §4
For experiment [16], the system named is C6. Nature of the experiment: Weight change of C6 glioma tumor cells in mice at 50 mg/kg peroral dose, days 1-15 administration. The class given is functional, organism-based. Also on record: dose 50 mg/kg. The gist of the method:
as §1

Experiment [17] concerns the target Platelet-derived growth factor receptor (Mus musculus, UniProt P05622+P26618). Nature of the experiment: Inhibition of PDGF-induced autophosphorylation of PDGF-R in NIH3T3 cells.
Experiment [18] concerns HT-29. The experiment is described as follows: Weight change of HT-29 tumor cells in mice at 44 mg/kg peroral dose, days 15-29 administration. The class given is functional. To be noted: route oral. The gist of the method: as §1
In experiment [19] the test system is MCF7. The experiment is described as follows: Weight change of MCF-7 tumor cells in mice at 50 mg/kg peroral dose, days 1-15 administration. The class given is functional, organism-based. Also on record: dose 50 mg/kg. The gist of the method: as §1
The subject of experiment [20] is NIH3T3. The experiment is described as follows: Inhibition of NIH3T3 proliferation by sulforhodamine B assay. The format is functional, cell-based, Mus musculus. To be noted: nih3t3. On the technique in general: In SRB staining, fixed cells bind dye roughly in proportion to their protein.
In experiment [21] the test system is Mus musculus. The experiment is described as follows: Difference in days for treated (T) and control (C) PDGF-transfected fibroblast tumors to reach 750 mg in mice at 50 mg/kg peroral dose, days 1-15 administration. The class given is functional. To be noted: route oral. The gist of the method: as §4
Experiment [22] concerns C6. The experiment is described as follows: Inhibition of C6 cell proliferation in sulforhodamine B assay. The format is functional, cell-based, Rattus norvegicus. To be noted: c6. The gist of the method: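 C6 rat glioma cells (F10 Ham's, 15% horse serum, 2.5% fetal calf serum) seeded and allowed 24 h to attach, then given serial 2-fold compound dilutions; 4 d at 37 °C, 5% CO2; growth read by sulforhodamine B staining. IC50; mean of two experiments, each in triplicate.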

In experiment [23] the test system is SK-OV-3. The experiment is described as follows: Difference in days for treated (T) and control (C) SKOV-3 cell tumors to reach 750 mg in mice at 40 mg/kg peroral dose, days 15-29 administration. The format is functional. To be noted: route oral. The gist of the method:
as §4

For experiment [24], the system named is HT-29. Nature of the experiment: Difference in days for treated (T) and control (C) HT-29 cell tumors to reach 750 mg in mice at 44 mg/kg peroral dose, days 15-29 administration. To be noted: route oral. The class given is functional. The gist of the method:
as §4

T1 sequence (P11362 whole entry): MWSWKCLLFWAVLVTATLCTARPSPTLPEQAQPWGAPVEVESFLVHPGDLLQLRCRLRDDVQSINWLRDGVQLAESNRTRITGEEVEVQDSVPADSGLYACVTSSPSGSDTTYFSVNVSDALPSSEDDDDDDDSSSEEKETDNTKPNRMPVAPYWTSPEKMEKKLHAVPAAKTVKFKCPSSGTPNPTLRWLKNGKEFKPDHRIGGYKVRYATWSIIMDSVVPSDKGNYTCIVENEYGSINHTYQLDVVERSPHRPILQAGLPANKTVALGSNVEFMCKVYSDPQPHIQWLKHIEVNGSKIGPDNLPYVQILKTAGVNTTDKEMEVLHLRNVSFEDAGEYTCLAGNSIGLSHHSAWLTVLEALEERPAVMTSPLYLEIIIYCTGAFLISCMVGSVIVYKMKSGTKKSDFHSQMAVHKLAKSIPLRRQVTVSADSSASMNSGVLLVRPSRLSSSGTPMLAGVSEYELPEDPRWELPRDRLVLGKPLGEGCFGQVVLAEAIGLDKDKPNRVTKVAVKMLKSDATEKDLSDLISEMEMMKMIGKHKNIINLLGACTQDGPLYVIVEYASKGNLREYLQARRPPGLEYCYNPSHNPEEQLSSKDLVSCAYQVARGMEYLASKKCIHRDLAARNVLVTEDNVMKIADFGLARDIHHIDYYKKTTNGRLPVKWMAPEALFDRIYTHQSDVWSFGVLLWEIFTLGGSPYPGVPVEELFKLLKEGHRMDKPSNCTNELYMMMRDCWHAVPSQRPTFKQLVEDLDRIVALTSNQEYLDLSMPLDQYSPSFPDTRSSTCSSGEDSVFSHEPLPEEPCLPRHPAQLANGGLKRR
Proto-oncogene tyrosine-protein kinase Src, sequence (P12931 2-536 limits assumed): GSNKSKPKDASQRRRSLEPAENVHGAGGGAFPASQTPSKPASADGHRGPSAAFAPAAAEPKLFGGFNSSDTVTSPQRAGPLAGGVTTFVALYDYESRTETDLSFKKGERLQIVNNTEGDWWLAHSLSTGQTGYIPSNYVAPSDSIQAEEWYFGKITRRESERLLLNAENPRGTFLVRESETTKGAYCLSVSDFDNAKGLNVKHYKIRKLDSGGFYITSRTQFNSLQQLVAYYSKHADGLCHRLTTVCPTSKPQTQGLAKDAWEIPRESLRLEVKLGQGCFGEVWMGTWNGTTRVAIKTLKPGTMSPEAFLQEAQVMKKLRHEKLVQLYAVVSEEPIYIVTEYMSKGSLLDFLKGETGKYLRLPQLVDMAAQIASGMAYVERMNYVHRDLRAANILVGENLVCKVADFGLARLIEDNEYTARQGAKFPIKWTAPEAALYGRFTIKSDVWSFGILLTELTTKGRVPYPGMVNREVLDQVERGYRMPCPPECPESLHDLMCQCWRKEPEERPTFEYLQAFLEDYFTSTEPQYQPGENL

`CCN(CC)CCOc1cccc(Nc2ncc3cc(-c4c(Cl)cccc4Cl)c(=O)n(C)c3n2)c1`: the 50% inhibitory concentration (IC50) was 17 nM in the experiment with NIH3T3 [1]; 30 nM in experiment [3]; 2790 nM and 400 nM in the experiment on C6 [5]; 32 nM in experiment [7]; 9 nM in experiment [10]; 440 nM and 120 nM with C6 [11]. Further, the IC50 with NIH3T3 [12] is 17 nM; in experiment [17], 1.7 nM; in the experiment on NIH3T3 [20], 147 nM and 410 nM; in the experiment on C6 [22], 840 nM and 350 nM. For the same compound, the Weight change result with COLO 205 [2] is on record as “Weight gain”; in the experiment with Mus musculus [13], -1.6 g; with SK-OV-3 [14], -2 g; with C6 [16], “Weight gain”; in the experiment on HT-29 [18] it was -2 g; in the experiment on MCF7 [19], “Weight gain”. Moreover, the results for the Net cell kill in the experiment on COLO 205 [4] and with MCF7 [6] were -0.4 log10 and -0.6 log10, respectively. Further, the T-C is 0.8 days in the experiment on MCF7 [8]; -2 days with C6 [9]; 6.8 days with COLO 205 [15]; -0.4 days in the experiment on Mus musculus [21]; -0.4 days in the experiment with SK-OV-3 [23]; -2.5 days in the experiment on HT-29 [24].
